ChEMBL document CHEMBL4000215, “A structure-guided optimization of pyrido[2,3-d]pyrimidin-7-ones as selective inhibitors of EGFRL858R/T790M mutant with improved pharmacokinetic properties” (Eur J Med Chem, 2017)

Columns and labels:
NCI-H1975 = test: Antiproliferative activity against human NCI-H1975 cells harboring EGFR L858R/T790M double mutant after 72 hrs by SRB assay; format: functional, cell-based; settings: NCI-H1975, 72 h
Outline: (§1)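 Cells were cultured in RPMI 1640 with 10% FBS and 1% penicillin-streptomycin at 37 °C in 5% CO2, and their EGFR gene was sequenced before use. They were exposed to a range of compound concentrations for 72 h, and growth was read by sulforhodamine B staining. IC50 came from non-linear regression with a sigmoidal dose-response model.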

[1] = molecular target: Epidermal growth factor receptor (Homo sapiens, UniProt P00533, L858R/T790M); test: Inhibition of N-terminal 6His/TEV protease cleavage site-tagged human EGFR L858R/T790M double mutant (696 to 1022 residues) using poly (Glu,Tyr) 4:1 as substrate after 1 hr by ELISA
[2] = molecular target: T1, Epidermal growth factor receptor (Homo sapiens, UniProt P00533); test: Inhibition of N-terminal 6His/TEV protease cleavage site-tagged wild type human EGFR using poly (Glu,Tyr) 4:1 as substrate after 1 hr by ELISA
A-431 = test: Antiproliferative activity against human A431 cells harboring wild type EGFR after 72 hrs by SRB assay; format: cell-based; settings: A-431, 72 h; outline: as §1
[3] = Cmax in Sprague-Dawley rat at 25 mg/kg administered via oral gavage by LC-MS/MS analysis; format: ADME, organism-based; set-up: dose 25 mg/kg, route oral; settings: in vivo
Outline: (§2)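 Male Sprague-Dawley rats (180-300 g, n = 3 per route) were given a single dose, either 5 mg/kg iv or 25 mg/kg by oral gavage. Vehicle was 5% DMSO, 40% PEG400 and saline. Orbital sinus blood (0.2 mL) was taken into heparinized tubes at 0 min to 24 h. Plasma was stored at -80 °C and assayed by LC-MS/MS, and PK parameters were then calculated.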

[4] = Tmax in Sprague-Dawley rat at 25 mg/kg administered via oral gavage by LC-MS/MS analysis; format: ADME, organism-based; settings: in vivo; outline: as §2
[5] = Oral bioavailability in Sprague-Dawley rat at 25 mg/kg administered via gavage by LC-MS/MS analysis; format: ADME, organism-based; settings: in vivo; outline: as §2
[6] = Cmax in Sprague-Dawley rat at 5 mg/kg, iv by LC-MS/MS analysis; format: ADME, organism-based; set-up: dose 5 mg/kg, route intravenous; settings: in vivo; outline: as §2
Rattus norvegicus [7] = test: (§3) AUC (0 to infinity) in Sprague-Dawley rat at 5 mg/kg, iv by LC-MS/MS analysis; format: ADME, organism-based; set-up: dose 5 mg/kg, time infinity, route intravenous; settings: in vivo; outline: as §2
Rattus norvegicus [8] = test: (§4) Apparent clearance in Sprague-Dawley rat at 5 mg/kg, iv by LC-MS/MS analysis; format: ADME, organism-based; settings: in vivo; outline: as §2
[9] = AUC (0 to infinity) in Sprague-Dawley rat at 25 mg/kg administered via oral gavage by LC-MS/MS analysis; format: ADME, organism-based; set-up: dose 25 mg/kg, route oral, time infinity; settings: in vivo; outline: as §2
[10] = as §3; format: ADME, organism-based; set-up: dose 5 mg/kg, time infinity, route intravenous; settings: Sprague-Dawley, in vivo; outline: as §2
[11] = as §4; format: ADME, organism-based; settings: Sprague-Dawley, in vivo, read-out: CL(app) (converted); outline: as §2
[12] = molecular target: T1, Epidermal growth factor receptor; test: Inhibition of EGF-stimulated wild type EGFR phosphorylation in human A431 cells at 3 to 300 nM preincubated for 4 hrs followed by EGF stimulation measured after 10 mins by Western blot analysis; settings: a431, 10 min, 0.3 µM
[13] = molecular target: T1, Epidermal growth factor receptor; test: Inhibition of EGF-stimulated wild type EGFR in human A431 cells assessed as decrease in ERK phosphorylation at 3 to 300 nM preincubated for 4 hrs followed by EGF stimulation measured after 10 mins by Western blot analysis; settings: a431, 10 min, 0.3 µM

Sequence of Epidermal growth factor receptor (Homo sapiens, UniProt P00533, L858R/T790M) (P00533 25-1210 T790M/L858R limits assumed): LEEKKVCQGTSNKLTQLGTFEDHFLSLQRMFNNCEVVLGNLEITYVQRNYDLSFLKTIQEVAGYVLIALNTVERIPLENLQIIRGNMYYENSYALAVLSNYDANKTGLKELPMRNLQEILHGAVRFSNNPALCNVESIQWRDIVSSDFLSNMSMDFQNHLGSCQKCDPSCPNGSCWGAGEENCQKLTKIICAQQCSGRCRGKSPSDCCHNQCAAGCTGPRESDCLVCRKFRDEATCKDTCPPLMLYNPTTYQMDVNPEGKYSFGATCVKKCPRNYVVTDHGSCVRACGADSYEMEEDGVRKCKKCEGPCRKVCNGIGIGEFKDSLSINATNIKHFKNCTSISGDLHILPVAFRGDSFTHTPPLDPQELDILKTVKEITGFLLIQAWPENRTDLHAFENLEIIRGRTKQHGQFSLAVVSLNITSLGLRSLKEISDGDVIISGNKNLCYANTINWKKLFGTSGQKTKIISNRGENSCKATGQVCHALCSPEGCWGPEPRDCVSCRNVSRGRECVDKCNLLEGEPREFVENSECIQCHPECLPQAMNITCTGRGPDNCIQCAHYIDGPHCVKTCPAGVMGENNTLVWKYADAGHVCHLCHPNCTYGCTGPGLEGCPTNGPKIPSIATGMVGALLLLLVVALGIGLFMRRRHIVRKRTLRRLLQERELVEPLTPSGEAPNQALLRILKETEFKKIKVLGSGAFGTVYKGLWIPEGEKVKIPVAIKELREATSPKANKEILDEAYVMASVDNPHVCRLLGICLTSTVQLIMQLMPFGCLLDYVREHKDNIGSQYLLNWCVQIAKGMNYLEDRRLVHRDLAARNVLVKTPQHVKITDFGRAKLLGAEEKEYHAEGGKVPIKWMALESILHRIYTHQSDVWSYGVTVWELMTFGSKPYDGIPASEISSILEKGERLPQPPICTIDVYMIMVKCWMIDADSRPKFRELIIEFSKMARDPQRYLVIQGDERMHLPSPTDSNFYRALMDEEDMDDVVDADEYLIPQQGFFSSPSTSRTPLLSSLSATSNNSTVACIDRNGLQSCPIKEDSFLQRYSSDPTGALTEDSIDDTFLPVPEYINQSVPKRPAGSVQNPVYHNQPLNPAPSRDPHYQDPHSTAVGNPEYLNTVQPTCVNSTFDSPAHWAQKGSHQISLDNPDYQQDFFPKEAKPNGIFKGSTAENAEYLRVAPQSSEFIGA
T1 sequence (P00533 whole entry): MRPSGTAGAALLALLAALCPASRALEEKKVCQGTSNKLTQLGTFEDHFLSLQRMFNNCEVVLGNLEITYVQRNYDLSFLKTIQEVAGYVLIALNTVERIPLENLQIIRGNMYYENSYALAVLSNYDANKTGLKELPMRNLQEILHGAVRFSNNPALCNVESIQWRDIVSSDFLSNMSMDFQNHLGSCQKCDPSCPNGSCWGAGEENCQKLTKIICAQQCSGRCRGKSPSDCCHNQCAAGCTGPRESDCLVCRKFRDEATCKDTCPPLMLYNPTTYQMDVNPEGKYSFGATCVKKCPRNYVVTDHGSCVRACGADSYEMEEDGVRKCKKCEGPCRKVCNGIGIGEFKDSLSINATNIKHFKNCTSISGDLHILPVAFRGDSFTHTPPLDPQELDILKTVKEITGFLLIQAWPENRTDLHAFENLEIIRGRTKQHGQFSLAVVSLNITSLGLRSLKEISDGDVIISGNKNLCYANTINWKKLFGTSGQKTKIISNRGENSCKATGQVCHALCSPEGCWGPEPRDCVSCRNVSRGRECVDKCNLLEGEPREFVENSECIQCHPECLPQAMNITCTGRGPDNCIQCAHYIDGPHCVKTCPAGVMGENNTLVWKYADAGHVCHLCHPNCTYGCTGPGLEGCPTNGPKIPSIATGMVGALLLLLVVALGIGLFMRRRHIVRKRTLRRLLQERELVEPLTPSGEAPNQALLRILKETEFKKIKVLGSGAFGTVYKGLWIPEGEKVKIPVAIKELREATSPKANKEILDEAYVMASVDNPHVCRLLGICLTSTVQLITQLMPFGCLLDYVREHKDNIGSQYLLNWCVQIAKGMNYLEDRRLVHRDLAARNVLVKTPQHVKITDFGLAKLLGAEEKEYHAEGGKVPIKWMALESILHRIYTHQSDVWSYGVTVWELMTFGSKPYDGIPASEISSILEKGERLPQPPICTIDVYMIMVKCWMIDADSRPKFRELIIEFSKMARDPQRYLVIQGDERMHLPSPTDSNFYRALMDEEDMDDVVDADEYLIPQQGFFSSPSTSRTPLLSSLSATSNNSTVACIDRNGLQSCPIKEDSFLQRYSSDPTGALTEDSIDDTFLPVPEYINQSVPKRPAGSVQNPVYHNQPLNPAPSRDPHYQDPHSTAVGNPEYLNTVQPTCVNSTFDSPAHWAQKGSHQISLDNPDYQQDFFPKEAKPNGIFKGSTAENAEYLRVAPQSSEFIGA

Row | Structure (SMILES) | IC50 (NCI-H1975) [nM] | IC50 [1] [nM] | IC50 [2] [nM] | IC50 (A-431) [nM] | also measured
1 | C=CC(=O)Nc1cccc(-n2c(=O)cc(C)c3cnc(Nc4ccc(N5CCN(C)CC5)nc4)nc32)c1 | 64 | 1.4 | 46.8 | 2380 | –
2 | C=CC(=O)Nc1cccc(-n2c(=O)cc(C)c3cnc(Nc4ccc(N5CC(C)N(C)C(C)C5)cc4OC)nc32)c1 (centres undefined) | 4 | – | – | 1670 | –
3 | C=CC(=O)Nc1cc(-n2c(=O)cc(C)c3cnc(Nc4ccc(N5CCN(C)C(C)C5)cc4OC)nc32)cc(C(F)(F)F)c1.CS(=O)(=O)O (centres undefined) | – | – | – | – | Cmax [3]: 21.4 ng/mL; Tmax [4]: 1.67 h; bioavailability [5]: 5.58%; Cmax [6]: 259 ng/mL; AUC (Rattus norvegicus [7]): 398.48 µg·h/L; CL(app) (Rattus norvegicus [8]): 2.25 L/h/kg; AUC(0-inf) [9]: 111 ng·h/mL
4 | C=CC(=O)Nc1cc(-n2c(=O)cc(C)c3cnc(Nc4ccc(N5CCN(C)CC5)cc4OC)nc32)cc(C(F)(F)F)c1.CS(=O)(=O)O | – | – | – | – | Cmax [3]: 161 ng/mL; Tmax [4]: 2 h; bioavailability [5]: 16.1%; Cmax [6]: 2460 ng/mL; AUC(0-inf) [10]: 831 ng·h/mL; clearance [11]: 102 mL/min/kg; AUC(0-inf) [9]: 671 ng·h/mL
5 | C=CC(=O)Nc1cc(C(C)C)cc(-n2c(=O)cc(C)c3cnc(Nc4ccc(N5CCN(C)CC5)cc4OC)nc32)c1 | 120 | 2.4 | 24 | 1440 | –
6 | C=CC(=O)N1CCC(Cn2c(=O)cc(C)c3cnc(Nc4ccc(N5CCN(C)CC5)cc4OC)nc32)C1 (racemic) | 305 | 63.8 | > 1000 | > 10000 | –
7 | C=CC(=O)N1CC[C@@H](n2c(=O)cc(C)c3cnc(Nc4ccc(N5CCN(C)CC5)cc4OC)nc32)C1 | 5200 | – | – | > 10000 | –
8 | C=CC(=O)Nc1cccc(-n2c(=O)cc(C)c3cnc(Nc4ccc(N5CCN(C)C(C)C5)cc4OC)nc32)c1.CS(=O)(=O)O (centres undefined) | – | – | – | – | Cmax [3]: 155 ng/mL; Tmax [4]: 1.67 h; bioavailability [5]: 24.3%; Cmax [6]: 1330 ng/mL; AUC(0-inf) [10]: 433 ng·h/mL; clearance [11]: 197 mL/min/kg; AUC(0-inf) [9]: 526 ng·h/mL
9 | C=CC(=O)Nc1cccc(-n2c(=O)cc(C)c3cnc(Nc4ccc(N5CC(C)N(C)C(C)C5)cc4OC)nc32)c1.CS(=O)(=O)O (centres undefined) | – | – | – | – | Cmax [3]: 64.4 ng/mL; Tmax [4]: 4 h; bioavailability [5]: 13.3%; Cmax [6]: 772 ng/mL; AUC(0-inf) [10]: 622 ng·h/mL; clearance [11]: 135 mL/min/kg; AUC(0-inf) [9]: 613 ng·h/mL
10 | C=CC(=O)Nc1cccc(Nc2nc(Nc3ccc(N4CCN(C(C)=O)CC4)cc3OC)ncc2C(F)(F)F)c1 [ROCILETINIB] | 42 | – | – | 1540 | –
12 | C=CC(=O)Nc1cc(-n2c(=O)cc(C)c3cnc(Nc4ccc(N5CCN(C)CC5)cc4OC)nc32)cc(C(C)(C)C)c1 | 197 | 17.7 | > 1000 | 660 | –
13 | C=CC(=O)Nc1cccc(-n2c(=O)cc(C)c3cnc(Nc4ccc(N5CCN(C)CC5)cc4OC)nc32)c1.CS(=O)(=O)O | – | – | – | – | Cmax [3]: 83.1 ng/mL; Tmax [4]: 1.56 h; bioavailability [5]: 10.8%; Cmax [6]: 1370 ng/mL; AUC(0-inf) [10]: 450 ng·h/mL; clearance [11]: 190 mL/min/kg; AUC(0-inf) [9]: 243 ng·h/mL
14 | C=CC(=O)N1CC[C@H](n2c(=O)cc(C)c3cnc(Nc4ccc(N5CCN(C)CC5)cc4OC)nc32)C1 | 762 | – | – | > 10000 | –
15 | C=CC(=O)Nc1cccc(-n2c(=O)cc(C)c3cnc(Nc4cnn(C5CCN(C)CC5)c4)nc32)c1 | 14 | 1.8 | 166 | 3520 | –
16 | C=CC(=O)Nc1cccc(-n2c(=O)cc(C)c3cnc(Nc4nc5c(s4)CN(C)CC5)nc32)c1 | 8 | 2.5 | 550 | 2700 | –
17 | C=CC(=O)Nc1cc(-n2c(=O)cc(C)c3cnc(Nc4ccc(N5CC(C)N(C)C(C)C5)cc4OC)nc32)cc(C(F)(F)F)c1.CS(=O)(=O)O (centres undefined) | – | – | – | – | Cmax [3]: 17.4 ng/mL; Tmax [4]: 6 h; bioavailability [5]: 4.38%; Cmax [6]: 592 ng/mL; AUC(0-inf) [10]: 410 ng·h/mL; clearance [11]: 205 mL/min/kg; AUC(0-inf) [9]: 89.7 ng·h/mL
18 | C=CC(=O)N1CCC(n2c(=O)cc(C)c3cnc(Nc4ccc(N5CCN(C)CC5)cc4OC)nc32)CC1 | 2240 | > 1000 | > 1000 | > 10000 | –

Continued, in another order:

Row | IC50 (NCI-H1975) [nM] | IC50 [1] [nM] | IC50 [2] [nM] | IC50 (A-431) [nM] | Structure (SMILES) | also measured
19 | 18 | 1.2 | 169 | 706 | C=CC(=O)Nc1cccc(-n2c(=O)cc(C)c3cnc(Nc4ccc(N5CCN(C)C(C)C5)cc4OC)nc32)c1 (centres undefined) | –
20 | 81 | 2.3 | 36.9 | 3620 | C=CC(=O)Nc1cc(-n2c(=O)cc(C)c3cnc(Nc4ccc(N5CCN(C)CC5)cc4OC)nc32)ccc1C | –
21 | 2 | – | 330 | 1400 | C=CC(=O)Nc1cccc(-n2c(=O)cc(C)c3cnc(Nc4ccc(N5CCN(C)CC5)cc4OC)nc32)c1 | –
22 | 7 | 0.6 | 33.1 | 1430 | C=CC(=O)Nc1cc(Cl)cc(-n2c(=O)cc(C)c3cnc(Nc4ccc(N5CCN(C)CC5)cc4OC)nc32)c1 | –
23 | 4 | 1.8 | 57 | 1150 | C=CC(=O)Nc1cc(Br)cc(-n2c(=O)cc(C)c3cnc(Nc4ccc(N5CCN(C)CC5)cc4OC)nc32)c1 | –
24 | 142 | 3.4 | 472 | 1050 | C=CC(=O)Nc1cc(CC)cc(-n2c(=O)cc(C)c3cnc(Nc4ccc(N5CCN(C)CC5)cc4OC)nc32)c1 | –
25 | 40 | 2 | 182 | 1390 | C=CC(=O)Nc1cc(-n2c(=O)cc(C)c3cnc(Nc4ccc(N5CCN(C)CC5)cc4OC)nc32)cc(C(F)(F)F)c1 | inhibition (INH) [12]: Not Active; inhibition (INH) [13]: Not Active
26 | 30 | 3.3 | 97 | 1130 | C=CC(=O)Nc1cc(-n2c(=O)cc(C)c3cnc(Nc4ccc(N5CC(C)N(C)C(C)C5)cc4OC)nc32)cc(C(F)(F)F)c1 (centres undefined) | –
27 | 0.1 | 0.8 | 26 | 817 | C=CC(=O)Nc1cc(F)cc(-n2c(=O)cc(C)c3cnc(Nc4ccc(N5CCN(C)CC5)cc4OC)nc32)c1 | –
28 | 12 | 1.6 | 66 | 1710 | C=CC(=O)Nc1cc(-n2c(=O)cc(C)c3cnc(Nc4ccc(N5CCN(C)C(C)C5)cc4OC)nc32)cc(C(F)(F)F)c1 (centres undefined) | –
29 | 289 | 4.2 | 445 | 4000 | C=CC(=O)Nc1cccc(-n2c(=O)cc(C)c3cnc(Nc4cnn(CCN(C)C)c4)nc32)c1 | –
30 | 6 | 1.8 | 208 | 3250 | C=CC(=O)Nc1cc(C)cc(-n2c(=O)cc(C)c3cnc(Nc4ccc(N5CCN(C)CC5)cc4OC)nc32)c1 | –
